2 compounds from ChEMBL document CHEMBL1159018, “(-)-agelasidine C and (-)-agelasidine D, two new hypotaurocyamine diterpenoids from the Caribbean sea sponge Agelas clathrodes” (J Nat Prod, 1992) can be followed below.

Data set [1] deals with Proteus vulgaris. Nature of the data set: Antimicrobial activity against Proteus vulgaris at 1.9 mg/ml by standard disk assay. Format: functional, organism-based. The essentials: (§1)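 Tested at one concentration only, 1.9 mg/ml.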
Data set [2] is described as follows: Cytotoxicity against CHOK1 cells. In kind it is cell-based, Cricetulus griseus. The settings on record: chinese hamster, CHO-K1 cells; read-out: ED50 (the source's name). The essentials: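 CHO-K1 cell growth inhibition, reported as ED50 in µg/ml.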
In data set [3] the test system is Klebsiella pneumoniae. Nature of the data set: Antimicrobial activity against Klebsiella pneumoniae at 1.9 mg/ml by standard disk assay. Format: functional, organism-based. The essentials:
as §1

Data set [4] concerns Staphylococcus aureus. Nature of the data set: Antimicrobial activity against Staphylococcus aureus at 1.9 mg/ml by standard disk assay. Format: functional, organism-based. The essentials: as §1
The subject of data set [5] is Klebsiella pneumoniae. The data set is described as follows: Antimicrobial activity against Klebsiella pneumoniae by standard disk assay. In kind it is functional, organism-based. The essentials:
as §1

Data set [6] deals with Proteus vulgaris. Nature of the data set: Antimicrobial activity against Proteus vulgaris by standard disk assay. In kind it is functional, organism-based. The essentials: as §1
Data set [7] concerns Staphylococcus aureus. The data set is described as follows: Antimicrobial activity against Staphylococcus aureus by standard disk assay. In kind it is functional, organism-based. The essentials: as §1
The test system of a further data set is Hafnia alvei. The data set is described as follows: Antimicrobial activity against Hafnia alvei by standard disk assay. Format: functional, organism-based.
In a further data set the test system is Escherichia coli. The data set is described as follows: Antimicrobial activity against Escherichia coli by standard disk assay. In kind it is functional, organism-based.

The structures appear in SMILES notation. In brackets after ≈: the same amount, converted by molar mass. Activity calls are given as the source filed them. No cut-off for these calls is given here.

With `CC1=CCC[C@H](C)[C@@]1(C)CC/C(C)=C/CC/C(C)=C/CS(=O)(=O)CCNC(=N)N`, the result in the data set with Proteus vulgaris [1], with Klebsiella pneumoniae [3] and in the data set with Staphylococcus aureus [4] was Active. The CC50 in data set [2] is 5.7 µg/mL (≈ 13.5 µM).
Turning to `CC1=CCC[C@H](C)[C@@]1(C)CC/C(C)=C/CC/C(=C/CS(=O)(=O)CCNC(=N)N)CO`, the outcome with Klebsiella pneumoniae [5], in the data set with Proteus vulgaris [6], in the data set on Staphylococcus aureus [7], with Hafnia alvei and in the data set on Escherichia coli was Active. Also, the CC50 in data set [2] was determined as 2.21 µg/mL (≈ 5.03 µM).
